Results reported in paper PMC7982429 (Acta Pharmaceutica Sinica. B, 2020).
“And” between values parts separate entries of the source, which are not always exact repeats. Equal values may be shown once. Read-outs that look alike come from different tables or passages of the source. Blank lines part the entries; values can stand above or below the compound they belong to.

Legend:
SNU16 cancer cell lines = assay: Cell proliferation assay; assay type: cell-based
FGFR1 = FGFR1 (Homo sapiens, UniProt P11362); assay: Kinase inhibition assay; assay type: biochemical; details: for inhibition at 0.01 µM / inhibition at 0.1 µM / inhibition at 1 µM: read-out: FGFR1 inhibition rate (%)
FGFR1, sequence (P11362 22-822): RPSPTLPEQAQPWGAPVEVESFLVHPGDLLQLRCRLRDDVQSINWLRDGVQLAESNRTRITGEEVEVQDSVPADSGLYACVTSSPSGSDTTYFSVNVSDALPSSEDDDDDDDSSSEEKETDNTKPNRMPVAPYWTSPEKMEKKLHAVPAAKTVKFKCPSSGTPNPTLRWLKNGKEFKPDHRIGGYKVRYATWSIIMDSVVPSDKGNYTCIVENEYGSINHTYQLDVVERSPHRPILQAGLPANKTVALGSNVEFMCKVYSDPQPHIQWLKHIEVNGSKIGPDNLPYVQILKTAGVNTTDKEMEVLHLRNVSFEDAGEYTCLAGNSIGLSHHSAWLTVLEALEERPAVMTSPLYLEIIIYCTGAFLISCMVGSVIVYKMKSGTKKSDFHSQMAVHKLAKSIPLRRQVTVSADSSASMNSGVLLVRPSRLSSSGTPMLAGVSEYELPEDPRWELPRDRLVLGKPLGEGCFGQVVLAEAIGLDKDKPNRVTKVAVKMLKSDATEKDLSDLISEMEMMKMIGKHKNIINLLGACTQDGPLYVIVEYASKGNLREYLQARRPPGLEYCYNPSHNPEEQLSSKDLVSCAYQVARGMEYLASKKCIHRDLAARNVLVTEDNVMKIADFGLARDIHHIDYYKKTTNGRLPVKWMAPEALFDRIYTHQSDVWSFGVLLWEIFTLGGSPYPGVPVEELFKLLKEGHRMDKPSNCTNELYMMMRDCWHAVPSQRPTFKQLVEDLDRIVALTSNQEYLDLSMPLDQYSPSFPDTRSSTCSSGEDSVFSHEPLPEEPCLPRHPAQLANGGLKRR

BaF3/TEL-KDR cell = assay: Cell proliferation assay, BaF3/TEL-KDR; assay type: cell-based; details: read-out: BaF3/TEL-KDR IC50
UMUC14 cells = assay: Cell proliferation assay, UMUC14; assay type: cell-based; details: read-out: UMUC14 IC50; FGFR3 mutation
BaF3/TEL-FGFR1 cell = assay: Cell proliferation assay, BaF3/TEL-FGFR1; assay type: cell-based; details: read-out: BaF3/TEL-FGFR1 IC50
NCI-H1581 xenograft = assay: In vivo antitumor activity, NCI-H1581 xenograft mouse model; parameters: species or system nude mice (BALB/c); details: 12.5 mg/kg, 20 days
H1581 cells = assay: Cell proliferation assay, H1581; assay type: cell-based; details: read-out: H1581 IC50; FGFR1 amplification
KG1 cells = assay: Cell proliferation assay, KG1; assay type: cell-based; details: read-out: KG1 IC50; FGFR1OP2-FGFR1 (FGFR1-translocated)
[1] = Whole blood stability assay; assay type: in vitro ADME, BALB/c nude mice; details: BALB/c nude, mouse, fresh whole blood
Method in brief: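 Fresh BALB/c nude mouse blood was prewarmed 10 min at 37 °C, then spiked with test compound from a DMSO working solution. Aliquots taken at 0, 0.5, 1, 2 and 5 h were quenched with acetonitrile, centrifuged, and the supernatant diluted in acetonitrile/water. Remaining parent was quantified by UPLC–MS/MS (MRM). GSH adduct was monitored in negative-mode MRM (product ion m/z 272). Triplicates.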

[2] = Homo sapiens, SNU-16, read-out: SNU16 IC50

- IC50 (SNU16 cancer cell lines; [2]): > 1000 nM
- IC50 (FGFR1): 66.8 ± 16.5 nM
Compound: Cc1c(-c2c3c(N)n[nH]c(=O)c3nn2-c2ccccc2)oc2ccc(Br)cc12 [Compound 8m]

- inhibition at 0.01 µM (FGFR1): 22.9%
- inhibition at 0.1 µM (FGFR1): 20.4%
- inhibition at 1 µM (FGFR1): 19.9%
Compound: Nc1n[nH]c(=O)c2nn(-c3ccccc3)c(-c3ccccc3)c12 [Compound 7]

- IC50 (SNU16 cancer cell lines; [2]): > 1000 nM
- inhibition at 0.1 µM (FGFR1): 73.9%
Compound: CCCCNc1cc(F)c(-n2nc3c(=O)[nH]nc(N)c3c2-c2oc3ccc(C)cc3c2C)c(F)c1 [Compound 9z]

- IC50 (FGFR1): 77.5 ± 14.7 nM
Compound: COc1ccc2oc(-c3c4c(N)n[nH]c(=O)c4nn3-c3ccccc3)c(C)c2c1 [Compound 8f]

- inhibition at 0.1 µM (FGFR1): 76.4%
Compound: CC(=O)Nc1ccc(-n2nc3c(=O)[nH]nc(N)c3c2-c2oc3ccc(C)cc3c2C)cc1 [Compound 9j]

- inhibition at 0.1 µM (FGFR1): 66.2%
Compound: CCC(=O)Nc1ccc(-n2nc3c(=O)[nH]nc(N)c3c2-c2oc3ccc(C)cc3c2C)cc1 [Compound 9o]

- IC50 (FGFR1): 13.8 ± 1.3 nM
Compound: Cc1ccc2oc(-c3c4c(N)n[nH]c(=O)c4nn3-c3ccc(CNC(=O)OCc4ccccc4)cc3)c(C)c2c1 [Compound 9m]

- IC50 (SNU16 cancer cell lines; [2]): 660 ± 322 nM
Compound: C=CC(=O)Nc1cccc(-n2nc3c(=O)[nH]nc(N)c3c2-c2oc3ccc(C)cc3c2C)c1 [Compound 10l]

- inhibition at 0.1 µM (FGFR1): 38.1%
Compound: Cc1c(-c2c3c(N)n[nH]c(=O)c3nn2-c2ccccc2)oc2c(Cl)cccc12 [Compound 8p]

- inhibition at 0.1 µM (FGFR1): 16.9%
Compound: Cc1ccc2oc(-c3c4c(N)n[nH]c(=O)c4nn3Cc3ccc([N+](=O)[O-])cc3)c(C)c2c1 [Compound 9w]

- inhibition at 0.01 µM (FGFR1): 18.6%
- inhibition at 0.1 µM (FGFR1): 19.6%
- inhibition at 1 µM (FGFR1): 22.9%
Compound: Nc1n[nH]c(=O)c2nn(-c3ccccc3)c(-c3ccco3)c12 [Compound 6]

- inhibition at 0.1 µM (FGFR1): 64.2%
Compound: Cc1c(-c2c3c(N)n[nH]c(=O)c3nn2-c2ccccc2)oc2cc(Cl)ccc12 [Compound 8i]
- inhibition at 1 µM (SNU16 cancer cell lines; Homo sapiens, SNU-16, read-out: SNU16 proliferation inhibition): 49.7%

- IC50 (FGFR1): 67.7 ± 3.9 nM
Compound: COc1ccc2c(C)c(-c3c4c(N)n[nH]c(=O)c4nn3-c3ccccc3)oc2c1 [Compound 8d]

- IC50 (SNU16 cancer cell lines; read-out: SNU16 IC50, FGFR2 amplification SNU16 cell line): 3.7 nM and 5 nM
- IC50 (BaF3/TEL-KDR cell): 417 ± 10 nM
- IC50 (BaF3/TEL-FGFR1 cell): 0.5 nM
- IC50 (H1581 cells): 59.8 ± 8.1 nM
Compound: AZD4547
- IC50 (UMUC14 cells): 6.4 ± 1.3 nM
- TGI (tumor weight inhibition rate at the treatment endpoint) (NCI-H1581 xenograft): 65.6%
- IC50 (KG1 cells): 3.7 ± 0.6 nM

- half-life at 1 μmol/L [1]: 71.2 h
Compound: C/C=C/C(=O)Nc1ccc(-n2nc3c(=O)[nH]nc(N)c3c2-c2oc3ccc(C)cc3c2C)cc1 [Compound 10b]

- IC50 (FGFR1): 56.4 ± 15.8 nM
Compound: Cc1c(-c2c3c(N)n[nH]c(=O)c3nn2-c2ccccc2)oc2ccc(Cl)cc12 [Compound 8j]
